Reference: ChEMBL document CHEMBL4033682, “Discovery of indolin-2-one derivatives as potent PAK4 inhibitors: Structure-activity relationship analysis, biological evaluation and molecular docking study” (Bioorg Med Chem, 2017)
pIC50: −log10 of the molar value. One block for each compound: values may come before it. The source made the active and inactive calls. The rule behind the calls is not given here.

How the values were obtained:
[1] = target: T1, Serine/threonine-protein kinase PAK 4 (Homo sapiens, UniProt O96013); assay: Inhibition of PAK4 (unknown origin) using substrate S2 after 60 mins by HTRF assay; conditions: for pIC50: read-out: IC50; for IC50: read-out: pIC50 (converted)
Target sequence in this assay (O96013 whole entry): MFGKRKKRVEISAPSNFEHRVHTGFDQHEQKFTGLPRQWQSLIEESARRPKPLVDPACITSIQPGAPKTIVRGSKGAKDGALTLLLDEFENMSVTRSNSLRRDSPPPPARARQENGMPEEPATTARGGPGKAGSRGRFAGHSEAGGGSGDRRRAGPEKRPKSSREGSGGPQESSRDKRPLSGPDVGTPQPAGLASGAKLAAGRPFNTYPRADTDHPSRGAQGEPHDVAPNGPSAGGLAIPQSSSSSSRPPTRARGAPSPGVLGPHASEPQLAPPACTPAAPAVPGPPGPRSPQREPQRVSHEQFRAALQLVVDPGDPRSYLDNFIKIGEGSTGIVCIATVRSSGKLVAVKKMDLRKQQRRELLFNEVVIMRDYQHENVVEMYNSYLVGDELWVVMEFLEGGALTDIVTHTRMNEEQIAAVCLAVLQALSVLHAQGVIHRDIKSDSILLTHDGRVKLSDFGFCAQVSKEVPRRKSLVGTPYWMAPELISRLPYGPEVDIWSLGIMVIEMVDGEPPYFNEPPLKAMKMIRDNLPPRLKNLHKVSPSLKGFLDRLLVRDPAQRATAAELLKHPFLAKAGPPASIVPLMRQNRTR

A549 [2] = assay: Growth inhibition of human A549 cells after 72 hrs by CCK8 assay; format: functional, cell-based; conditions: A549, 72 h
In short: (§1)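 Cells seeded in 96-well plates and exposed to various compound concentrations on the seeding day, cultured 72 h at 37 °C. Proliferation read by CCK-8.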

HT-1080 = assay: Growth inhibition of human HT1080 cells after 72 hrs by CCK8 assay; format: functional, cell-based; conditions: HT-1080, 72 h; in short: as §1
MCF7 = assay: Growth inhibition of human MCF7 cells after 72 hrs by CCK8 assay; format: functional, cell-based; conditions: MCF7, 72 h; in short: as §1
A549 [3] = assay: Induction of apoptosis in human A549 cells assessed as late apoptotic cells at 5 uM after 72 hrs by Annexin-V/7AAD staining based flow cytometry (reference value: 2.95%); format: functional
A549 [4] = assay: Cell cycle arrest in human A549 cells assessed as accumulation at G2 phase at 5 uM after 72 hrs by propidium iodide staining based flow cytometry (reference value: 17.62%); format: functional
A549 [5] = assay: Induction of apoptosis in human A549 cells assessed as live cells at 5 uM after 72 hrs by Annexin-V/7AAD staining based flow cytometry (reference value: 93.98%); format: functional
A549 [6] = assay: Induction of apoptosis in human A549 cells after 72 hrs by Annexin-V/7AAD staining based flow cytometry; format: functional, cell-based
A549 [7] = assay: Induction of apoptosis in human A549 cells assessed as early apoptotic cells at 5 uM after 72 hrs by Annexin-V/7AAD staining based flow cytometry (reference value: […]); format: functional
[8] = target: T1, Serine/threonine-protein kinase PAK 4; assay: Inhibition of PAK4 phosphorylation in human A549 cells after 2 hrs by Western blot analysis; format: cell-based
In short: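 A549 cells treated with indicated dose for 2 h, lysed in SDS sample buffer, resolved by 10% SDS-PAGE, transferred to nitrocellulose, probed for phospho-PAK4 and PAK4 (GAPDH loading control) with HRP-conjugated secondary antibodies, detected by enhanced chemiluminescence.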
Target sequence in this assay (O96013 whole entry, looked up): as the sequence (O96013 whole entry) above

A549 [9] = assay: Induction of apoptosis in human A549 cells assessed as live cells at 1 uM after 72 hrs by Annexin-V/7AAD staining based flow cytometry (reference value: 93.98%); format: functional
A549 [10] = assay: Cell cycle arrest in human A549 cells assessed as accumulation at S phase at 1 uM after 72 hrs by propidium iodide staining based flow cytometry (reference value: 37.39%); format: functional
A549 [11] = assay: Cell cycle arrest in human A549 cells assessed as accumulation at G1 phase at 5 uM after 72 hrs by propidium iodide staining based flow cytometry (reference value: 44.99%); format: functional
A549 [12] = assay: Cell cycle arrest in human A549 cells assessed as accumulation at G1 phase at 1 uM after 72 hrs by propidium iodide staining based flow cytometry (reference value: 44.99%); format: functional
A549 [13] = assay: Induction of apoptosis in human A549 cells assessed as necrotic cells at 5 uM after 72 hrs by Annexin-V/7AAD staining based flow cytometry (reference value: 0.65%); format: functional
A549 [14] = assay: Induction of apoptosis in human A549 cells assessed as necrotic cells at 1 uM after 72 hrs by Annexin-V/7AAD staining based flow cytometry (reference value: 0.65%); format: functional
A549 [15] = assay: Induction of apoptosis in human A549 cells assessed as early apoptotic cells at 1 uM after 72 hrs by Annexin-V/7AAD staining based flow cytometry (reference value: […]); format: functional
A549 [16] = assay: Antimigratory activity against human A549 cells at 5 uM […] by crystal violet staining based transwell chamber assay; format: functional, cell-based
[17] = target: T1, Serine/threonine-protein kinase PAK 4; assay: Inhibition of PAK4 in human A549 cells assessed as reduction in cofilin phosphorylation after 72 hrs by Western blot analysis; format: cell-based
Target sequence in this assay (O96013 whole entry, looked up): as the sequence (O96013 whole entry) above

A549 [18] = assay: Cell cycle arrest in human A549 cells assessed as accumulation at G2 phase at 1 uM after 72 hrs by propidium iodide staining based flow cytometry (reference value: 17.62%); format: functional
A549 [19] = assay: Cell cycle arrest in human A549 cells assessed as accumulation at S phase at 5 uM after 72 hrs by propidium iodide staining based flow cytometry (reference value: 37.39%); format: functional
[20] = target: T1, Serine/threonine-protein kinase PAK 4; assay: Inhibition of PAK4 in human A549 cells assessed as reduction in LIMK1 phosphorylation after 72 hrs by Western blot analysis; format: cell-based
Target sequence in this assay (O96013 whole entry, looked up): as the sequence (O96013 whole entry) above

A549 [21] = assay: Induction of apoptosis in human A549 cells assessed as late apoptotic cells at 1 uM after 72 hrs by Annexin-V/7AAD staining based flow cytometry (reference value: 2.95%); format: functional
A549 [22] = assay: Anti-invasive activity against human A549 cells at 5 uM […] by crystal violet staining based matrigel invasion chamber assay; format: functional, cell-based

pIC50 [1]: 6.42
SMILES: O=C1Nc2ccc(C(=O)N[C@H](CO)c3ccccc3)cc2/C1=C/c1ccn[nH]1

pIC50 [1]: 6.14
SMILES: O=C1Nc2cc(F)c(C(=O)N[C@H](CO)c3ccccc3)cc2/C1=C/c1ccc[nH]1

pIC50 [1]: 6.70
SMILES: O=C1Nc2ccc(C(=O)N[C@H](CO)c3ccccc3Cl)cc2/C1=C/c1ccc[nH]1

pIC50 [1]: 6.20
SMILES: CC(C)(C)[C@@H](CO)NC(=O)c1ccc2c(c1)/C(=C/c1ccc[nH]1)C(=O)N2

pIC50 [1]: 5.63
SMILES: CC(C)[C@@H](CO)NC(=O)c1ccc2c(c1)/C(=C/c1ccc[nH]1)C(=O)N2

pIC50 [1]: 5.85
SMILES: O=C1Nc2cc(Cl)c(C(=O)N[C@H](CO)c3ccccc3)cc2/C1=C/c1ccc[nH]1

pIC50 (A549 [2]): 5.43
pIC50 (HT-1080): 5.10
pIC50 (MCF7): 4.97
SMILES: O=C1Nc2ccc(C(=O)N[C@H](CO)c3ccccc3)cc2/C1=C/c1cnc[nH]1

pIC50 [1]: 5.84
SMILES: Cn1nccc1-c1cc2c(cc1C(=O)N[C@H](CO)c1ccccc1)/C(=C/c1ccc[nH]1)C(=O)N2

pIC50 [1]: 5.90
SMILES: O=C1Nc2ccc(C(=O)NCCO)cc2/C1=C/c1ccc[nH]1

pIC50 [1]: 6.55
SMILES: O=C1Nc2ccc(C(=O)N[C@H](CO)c3ccccc3)cc2/C1=C/c1ncc[nH]1

pIC50 [1]: < 5.00
SMILES: O=C1Nc2ccc(C(=O)N[C@H](CO)c3ccccc3)cc2C1=Cc1ccccn1

pIC50 [1]: 5.47
SMILES: O=C1Nc2ccc(C(=O)N[C@@H](CO)c3ccccc3)cc2/C1=C/c1ccc[nH]1

pIC50 [1]: 5.89
SMILES: O=C1Nc2ccc(C(=O)N[C@H](CO)c3ccccc3)cc2/C1=C/c1cccs1

inhibition [8]: Dose-dependent effect
inhibition [17]: Dose-dependent effect
pIC50 (A549 [2]): 6.08
inhibition [20]: Dose-dependent effect
pIC50 (HT-1080): 5.17
pIC50 (MCF7): 5.68
pIC50 [1]: 7.57
IC50 [1]: 27.5 nM
SMILES: Cc1cc(C)c(/C=C2\C(=O)Nc3ccc(C(=O)N[C@H](CO)c4ccccc4)cc32)[nH]1
Activity (A549 [3]): 33.22%
Activity (A549 [4]): 33.75%
Activity (A549 [5]): 26.23%
Activity (A549 [6]): Dose-dependent effect
Activity (A549 [7]): 32.18%
Activity (A549 [9]): 70.56%
Activity (A549 [10]): 39.92%
Activity (A549 [11]): 27.78%
Activity (A549 [12]): 35.7%
Activity (A549 [13]): 8.36%
Activity (A549 [14]): 5.14%
Activity (A549 [15]): 8.44%
Activity (A549 [16]): Active
Activity (A549 [18]): 24.37%
Activity (A549 [19]): 38.47%
Activity (A549 [21]): 15.46%
Activity (A549 [22]): Active

pIC50 [1]: 6.41
SMILES: O=C1Nc2ccc(C(=O)N[C@H](CO)c3ccc(Cl)cc3)cc2/C1=C/c1ccc[nH]1

pIC50 [1]: 6.10
SMILES: O=C1Nc2ccc(C(=O)N[C@H](CO)c3ccccc3)cc2/C1=C/c1ccco1 (stereo in doubt)

pIC50 [1]: 5.81
SMILES: N#Cc1cc2c(cc1C(=O)N[C@H](CO)c1ccccc1)/C(=C/c1ccc[nH]1)C(=O)N2

pIC50 [1]: 7.27
SMILES: O=C1Nc2ccc(C(=O)N[C@H](CO)c3ccc(F)cc3)cc2/C1=C/c1ccc[nH]1

pIC50 [1]: 5.50
SMILES: O=C1Nc2ccc(C(=O)NCCCO)cc2/C1=C/c1ccc[nH]1

pIC50 [1]: 5.30
SMILES: O=C1Nc2ccc(C(=O)N[C@H](CCO)c3ccccc3)cc2/C1=C/c1ccc[nH]1

pIC50 [1]: 5.70
SMILES: Cn1cc(-c2cc3c(cc2C(=O)N[C@H](CO)c2ccccc2)/C(=C/c2ccc[nH]2)C(=O)N3)cn1

pIC50 [1]: 5.92
SMILES: O=C1Nc2cc(Br)c(C(=O)N[C@H](CO)c3ccccc3)cc2/C1=C/c1ccc[nH]1

pIC50 [1]: 6.52
SMILES: O=C1Nc2ccc(C(=O)N[C@H](CO)Cc3ccccc3)cc2/C1=C/c1ccc[nH]1

pIC50 (A549 [2]): 5.63
pIC50 (HT-1080): 6.01
pIC50 (MCF7): 5.18
pIC50 [1]: 7.66
IC50 [1]: 21.9 nM
SMILES: O=C1Nc2ccc(C(=O)N[C@H](CO)c3ccccc3)cc2/C1=C/c1ccc[nH]1
